These results are taken from ChEMBL document CHEMBL1121539, “Antitumor structure-activity relations. Nitrosoureas vs. L-1210 leukemia” (J Med Chem, 1980).

For data set [1], the system named is L1210. Put plainly: Toxicity against L-1210 leukemia cells in mice after intraperitoneal administration, activity is expressed as LD10. Conditions: mouse, in vivo, ip.
The nature of data set [2]: Partition coefficient (logP). Conditions: octanol/water. The class given is physicochemical. The gist of the method:
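Shake partitioning between octanol and distilled water gave log P. For carboxylate substituents, log P was taken in 0.1 N NaOH, with Na+ as counterion.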

Data set [3] relates to L1210. In words: Tested for 3 log kill of leukemia cells. The class given is functional, Mus musculus. A digest of the protocol:
(§1)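 L-1210 leukemia cells (10^4) were inoculated intracerebrally into BDF2 mice, and drug was given intraperitoneally. The end point was the dose giving 3 log kill, expressed as log 1/C. The value comes from one or more individual experiments.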

The species entered for data set [4] is Mus musculus. In words: Tested for 3 log kill of leukemia cells (i.e., a reduction of 1000-fold in tumor cells). Type of data set: functional. The gist of the method: as §1
The test system of data set [5] is Mus musculus. In words: Tested for toxicity against L-1210 leukemia cells in mice after ip administration, activity is expressed as LD10. Conditions: in vivo. The class given is organism-based.

For `CC(C)(Cc1ccccc1)NC(=O)N(CCCl)N=O`, in data set [1], the log(1/LD10) is -0.422. For the same compound, the logP in data set [2] (read-out: logP) was determined as 3.42. Further, the “log(1/C)” value in data set [3] came to 0.737.

In data set [1], `CC12CC3(C)CC(C)(C1)CC(NC(=O)N(CCCl)N=O)(C2)C3` displayed a log(1/LD10) of -0.384. The logP in data set [2] (read-out: logP) amounted to 5.75. The “log(1/C)” value in data set [3] came out at 0.783.

For `O=NN(CCF)C(=O)NC1CCS(=O)(=O)CC1`, the log(1/LD10) in data set [1] was 0.922. The logP in data set [2] (read-out: logP) is -0.39. In addition, the “log(1/C)” value in data set [3] is recorded as 1.92.

The compound `O=NN(CCCl)C(=O)NC1CS(=O)(=O)CS(=O)(=O)C1` yielded a log(1/LD10) in data set [1] of 0.842. In addition, the log partition coefficient (logP) in data set [2] (read-out: logP) was -0.9. Moreover, the “log(1/C)” value in data set [3] is reported as 1.9.

For `O=NN(CCCl)C(=O)NC(C(=O)O)C1CCCCC1` (stereo not drawn), the log(1/LD10) in data set [1] is 0.602. In data set [2] (read-out: logP), the logP is 2.89. The “log(1/C)” value in data set [3] is given as 1.23.

Turning to `O=NN(CCCl)C(=O)NC1CCC(CCl)CC1` (stereo not drawn), in data set [1], the log(1/LD10) was determined as 0.658. In data set [2] (read-out: logP), the logP was found to be 3.01. The “log(1/C)” value in data set [3] turned out to be 1.27.

With `O=NN(CCCl)C(=O)NC1CSCSC1`, in data set [1], the log(1/LD10) came to 1.07. In addition, in data set [2] (read-out: logP), the logP was determined as 2.08. Moreover, in data set [3], the “log(1/C)” value is on record as 1.81.

`Cc1cccc(C)c1NC(=O)N(CCCl)N=O` displayed a log(1/LD10) in data set [1] of 0.864. Further, the logP in data set [2] (read-out: logP) was 2.57. Besides, the “log(1/C)” value in data set [3] is listed as 1.29.

Compound `O=NN(CCCl)C(=O)N[C@@H]1CCC[C@@H](O)C1` registered a log(1/LD10) in data set [1] of 0.795. The logP in data set [2] (read-out: logP) came to 1. Also, the “log(1/C)” value in data set [3] was 1.44.

In data set [1], `COC(=O)[C@H]1CC[C@@H](NC(=O)N(CCCl)N=O)CC1` yielded a log(1/LD10) of 0.733. In addition, the logP in data set [2] (read-out: logP) was 1.89. For the same compound, in data set [3], the “log(1/C)” value stood at 1.51.

Regarding `CC(=O)O[C@H]1CCCC[C@@H]1NC(=O)N(CCCl)N=O`, in data set [1], the log(1/LD10) stood at 0.91. In addition, the logP in data set [2] (read-out: logP) was determined as 2.56. Also, the “log(1/C)” value in data set [3] is given as 1.65.

As for `O=NN(CCF)C(=O)N[C@H]1CC[C@@H](C(=O)O)CC1`, the “log(1/C)” value in data set [4] is given as 1.06. The same compound showed a logP in data set [2] of 1.1.

In data set [5], `O=NN(CCCl)C(=O)N[C@H]1CC[C@H](O)CC1` returned a log(1/LD10) of 0.774. The compound also gave a logP in data set [2] of 1.1.

For the compound `CC(=O)O[C@H]1CCCC[C@H]1NC(=O)N(CCCl)N=O`, the log(1/LD10) in data set [1] is 0.776. Besides, in data set [2] (read-out: logP), the logP turned out to be 1.96. In addition, in data set [3], the “log(1/C)” value was found to be 1.24.

In data set [1], `O=NN(CCCl)C(=O)NC1CCS(=O)(=O)C1` (stereo not drawn) gave a log(1/LD10) of 1.13. Further, the logP in data set [2] (read-out: logP) was 0.57. For the same compound, the “log(1/C)” value in data set [3] is 1.82.

For `CCC1CCC(NC(=O)N(CCF)N=O)CC1` (stereo not drawn), the log(1/LD10) in data set [1] stood at 0.515. The logP in data set [2] (read-out: logP) is 3.26. Besides, the “log(1/C)” value in data set [3] is 0.736.

Turning to `O=NN(CCCl)C(=O)NC(CCC(=O)O)C(=O)O` (stereo not drawn), the log(1/LD10) in data set [1] came to 0.037. In addition, the lipophilicity (logP) in data set [2] (read-out: logP) stood at 0.6. Further, the “log(1/C)” value in data set [3] is 0.87.

The compound `CC(=O)OC1OC(C)C(OC(C)=O)C(OC(C)=O)C1NC(=O)N(CCCl)N=O` (stereo not drawn) registered a log(1/LD10) in data set [1] of 1.21. Moreover, the logP in data set [2] (read-out: logP) came out at 1.32. For the same compound, the “log(1/C)” value in data set [3] is reported as 1.93.

Consider `O=NN(CCCl)C(=O)N[C@H]1C(O)O[C@H](CO)[C@@H](O)[C@@H]1O` (stereo in doubt; 75) [CHLOROZOTOCIN], for which the log(1/LD10) in data set [1] was determined as 1.03. The same compound showed a logP in data set [2] of -1.02. Further, the “log(1/C)” value in data set [3] is recorded as 1.76.

For `O=NN(CCCl)C(=O)N[C@H]1C(O)O[C@H](CO)[C@@H](O)[C@@H]1O` (stereo in doubt; 103) [CHLOROZOTOCIN], the log(1/LD10) in data set [1] came out at 0.928. Besides, the logP in data set [2] is -0.66. In data set [3], the “log(1/C)” value was determined as 1.46.

Usually logP stands for a log measure of how a compound divides between an organic and an aqueous phase.
